# Laboratory results published in ChEMBL document CHEMBL4028907, “Semisynthesis and Biological Evaluation of Xanthone Amphiphilics as Selective, Highly Potent Antifungal Agents to Combat Fungal Resistance” (J Med Chem, 2017).
# Calls of active or inactive are those of the source. The rule behind the calls is not given here.
# Columns and labels:
# Candida albicans [1] = assay: Synergistic antifungal activity against drug resistant Candida albicans DF2672R after 24 hrs in presence of amphotericin B by checkerboard assay; format: functional
# Procedure, shortened: (§1)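 Checkerboard combination of each compound with a second antifungal, following a previously reported procedure. FIC = MIC of A in combination/MIC of A alone + MIC of B in combination/MIC of B alone.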
# [2] = Selectivity index, ratio of HC50 for New Zealand white rabbit RBC to MIC for Candida albicans ATCC 10231
# Fusarium solani [3] = assay: Antifungal activity against Fusarium solani MYA3636 after 48 hrs by two fold serial dilution method; format: functional; conditions: MYA3636, 48 h
# Procedure, shortened: (§2)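 Moulds grown on potato dextrose agar, 30 °C, 4 days; inoculum adjusted to about 5×10^3 CFU/mL. Two-fold serial dilutions in RPMI-1640 broth, 100 to 0.78 μg/mL final, mixed with equal volume of cell suspension; incubated 30 °C, 48 h. MIC = lowest concentration inhibiting growth, judged visually and by OD530.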
# Candida albicans [4] = assay: Antifungal activity against drug resistant Candida albicans DF2672R measured after 27 passages by two fold serial dilution method; format: functional
# Procedure, shortened: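 Serial passage: cells from duplicate tubes at 0.5× MIC adjusted to ~5×10^3 CFU/mL and used as the inoculum for the next broth microdilution MIC, 24 h at 35 °C. Repeated for 27–30 passages, with biological replicates.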
# Candida albicans [5] = assay: Fungicidal activity against drug resistant Candida albicans DF2672R at 1 time MIC after 1 hr by time kill assay relative to control; format: functional
# Procedure, shortened: (§3)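 Cells at 10^5–10^6 CFU/mL exposed to 1×, 2×, 4× or 8× MIC at 35 °C. Samples taken at 0.5, 1, 2, 4, 8 and 24 h, serially diluted in PBS and plated on SDA. CFU counted after 24 h at 35 °C; biological replicates.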
# [6] = Dissociation constant, pKa of compound; format: physicochemical
# Candida albicans [7] = assay: Synergistic antifungal activity against drug resistant Candida albicans DF2672R after 24 hrs in presence of natamycin by checkerboard assay; format: functional; procedure, shortened: as §1
# Candida albicans [8] = assay: Antifungal activity against Candida albicans ATCC24433 after 24 hrs by two fold serial dilution method; format: functional; conditions: ATCC24433, 24 h
# Procedure, shortened: (§4)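 Candida grown on Sabouraud dextrose agar at 35 °C for 24 h, adjusted to ~5×10^3 CFU/mL. Two-fold dilutions from 100 to 0.78 μg/mL in Sabouraud dextrose broth, incubated at 35 °C for 24 h. MIC is the lowest concentration inhibiting growth by eye and by OD600. CLSI-based with minor modifications.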
# Staphylococcus aureus = assay: Antibacterial activity against methicillin resistant Staphylococcus aureus DM9808R by two fold serial dilution method; format: functional
# Procedure, shortened: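 Broth microdilution per CLSI guidelines with minor modifications, run in Mueller−Hinton broth; MIC is the lowest concentration giving no visible growth.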
# Candida albicans [9] = assay: Synergistic antifungal activity against drug resistant Candida albicans DF2672R after 24 hrs in presence of terbinafine by checkerboard assay; format: functional; procedure, shortened: as §1
# Fusarium solani [10] = assay: Antifungal activity against Fusarium solani 52628 after 48 hrs by two fold serial dilution method; format: functional; conditions: Fusarium solani, 52628, 48 h; procedure, shortened: as §2
# Candida albicans [11] = assay: Antifungal activity against drug resistant Candida albicans DF2672R infected C57BL6 mouse cornea at 0.2% administered topically for every 20 mins during the first hour and every 1 hr during the next 6 hrs by serial dilution method; format: functional
# Procedure, shortened: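 C57BL6 mice aged 7–8 weeks (19–23 g), immunosuppressed with cyclophosphamide 100 mg/kg ip at 4 days and 1 day before infection and on day 1 after. Left cornea scratched under xylazine/ketamine, then 20 μL of ~5×10^7 CFU/mL yeast in PBS applied. Treatment started 1 day later; PBS served as control; four mice per group. Corneal fungal load counted by serial dilution plating on SDA.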
# Fusarium oxysporum [12] = assay: Antifungal activity against Fusarium oxysporum 64530 after 48 hrs by two fold serial dilution method; format: functional; conditions: Fusarium oxysporum, 64530, 48 h; procedure, shortened: as §2
# Aspergillus flavus [13] = assay: Antifungal activity against Aspergillus flavus TCC 204304 after 48 hrs by two fold serial dilution method; format: functional; conditions: TCC 204304, 48 h; procedure, shortened: as §2
# Aspergillus flavus [14] = assay: Antifungal activity against Aspergillus flavus TCC MYA3631 after 48 hrs by two fold serial dilution method; format: functional; conditions: TCC MYA3631, 48 h; procedure, shortened: as §2
# Candida albicans [15] = assay: Antifungal activity against Candida albicans DF1976R after 24 hrs by two fold serial dilution method; format: functional; procedure, shortened: as §4
# Fusarium oxysporum [16] = assay: Antifungal activity against Fusarium oxysporum MYA3461 after 48 hrs by two fold serial dilution method; format: functional; conditions: MYA3461, 48 h; procedure, shortened: as §2
# Candida albicans [17] = assay: Antifungal activity against Candida albicans ATCC90028 after 24 hrs by two fold serial dilution method; format: functional; conditions: ATCC90028, 24 h; procedure, shortened: as §4
# Candida albicans [18] = assay: Synergistic antifungal activity against drug resistant Candida albicans DF2672R after 24 hrs in presence of posaconazole by checkerboard assay; format: functional; procedure, shortened: as §1
# Lipid bilayer [19] = assay: Induction of membrane permiablization in calcein loaded DOPC/DOPE/PI large unilamellar vesicles assessed as calcein leakage at 1:4 compound to lipid ratio after 1 to 2 hrs by fluorescence assay relative to control
# Procedure, shortened: (§5)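 LUVs (DOPC/DOPE/PI 2:1:1 with 15 wt % ergosterol, about 100 nm) made by film hydration and extrusion, loaded with 80 mM calcein in HEPES buffer pH 7.4. Free dye removed by G-50 column. Compound added in 0.5% DMF at 50 μM final phospholipid. Emission read at 520 nm (excitation 490 nm); leakage normalized to 1% Triton X-100.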
# Candida albicans [20] = assay: Antifungal activity against drug resistant Candida albicans DF2672R after 24 hrs by two fold serial dilution method; format: functional; procedure, shortened: as §4
# Lipid bilayer [21] = assay: Induction of membrane permiablization in calcein loaded DOPC/DOPE/PI large unilamellar vesicles assessed as calcein leakage at 1:8 compound to lipid ratio after 1 to 2 hrs by […] fluorescence assay relative to control; procedure, shortened: as §5
# Pseudomonas aeruginosa = assay: Antibacterial activity against Pseudomonas aeruginosa DM23155 by two fold serial dilution method; format: functional
# Procedure, shortened: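 Broth microdilution (CLSI, minor modifications) in Sabouraud dextrose, Mueller−Hinton or RPMI 1640 broth; two-fold serial dilutions of compound from stock to final 100 to 0.78 μg/mL. MIC taken as lowest concentration giving no visible growth.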
# Fusarium solani [22] = assay: Antifungal activity against Fusarium solani 62877 after 48 hrs by two fold serial dilution method; format: functional; conditions: Fusarium solani, 62877, 48 h; procedure, shortened: as §2
# Aspergillus fumigatus = assay: Antifungal activity against Aspergillus fumigatus TCC 90906 after 48 hrs by two fold serial dilution method; format: functional; conditions: TCC 90906, 48 h; procedure, shortened: as §2
# [23] = Cytotoxicity against human corneal fibroblasts assessed as cell viability at 100 uM after 4 hrs by LDH assay relative to control; format: cell-based, Corneal fibroblast; conditions: read-out: Activity
# Procedure, shortened: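 LDH release assay on human corneal fibroblasts seeded at 10000 cells per well, exposed to a range of compound concentrations up to 100 μM. 1% Triton X-100 served as positive control and 0.5% DMSO as negative control; biological replicates.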
# Candida albicans [24] = assay: Antifungal activity against Candida albicans ATCC11651 after 24 hrs by two fold serial dilution method; format: functional; conditions: ATCC11651, 24 h; procedure, shortened: as §4
# Aspergillus brasiliensis = assay: Antifungal activity against Aspergillus brasiliensis TCC16404 after 48 hrs by two fold serial dilution method; format: functional; conditions: TCC16404, 48 h; procedure, shortened: as §2
# Candida albicans [25] = assay: Fungicidal activity against drug resistant Candida albicans DF2672R at 4 times MIC after 1 hr by time kill assay relative to control; format: functional; procedure, shortened: as §3
smiles,measurement,setting,value
COc1c(OCC(O)CNC(=N)N)cc2oc3cc(OCC(O)CNC(=N)N)c(CC=C(C)C)c(O)c3c(=O)c2c1CC=C(C)C (centres undefined),fractional inhibitory concentration index (FICI),Candida albicans [1],1.28
same,Selectivity Index,[2],61
same,MIC,Fusarium solani [3],3.13 µg/mL
same,Activity,Candida albicans [4],Active
same,Activity,Candida albicans [5],91%
same,pKa,[6],12.5
same,fractional inhibitory concentration index (FICI),Candida albicans [7],1.08
same,MIC,Candida albicans [8],0.78 µg/mL
same,MIC,Staphylococcus aureus,1.56 to 3.13 µg/mL
same,fractional inhibitory concentration index (FICI),Candida albicans [9],0.44
same,MIC,Fusarium solani [10],3.13 µg/mL
same,Activity,Candida albicans [11],92.8%
same,MIC,Fusarium oxysporum [12],3.13 µg/mL
same,MIC,Aspergillus flavus [13],6.25 µg/mL
same,MIC,Aspergillus flavus [14],6.25 µg/mL
same,MIC,Candida albicans [15],0.78 µg/mL
same,MIC,Fusarium oxysporum [16],1.56 µg/mL
same,MIC,Candida albicans [17],0.78 µg/mL
same,fractional inhibitory concentration index (FICI),Candida albicans [18],1.06
same,Activity,Lipid bilayer [19],75.6%
same,MIC,Candida albicans [20],0.78 µg/mL
same,Activity,Lipid bilayer [21],43.8%
same,MIC,Pseudomonas aeruginosa,25 to 50 µg/mL
same,MIC,Fusarium solani [22],3.13 µg/mL
same,MIC,Aspergillus fumigatus,6.25 µg/mL
same,"viability at 4 h, 100 µM",[23],44.4%
same,MIC,Candida albicans [24],0.78 µg/mL
same,MIC,Aspergillus brasiliensis,3.13 µg/mL
same,Activity,Candida albicans [25],99.9%
